# From ChEMBL document CHEMBL4689842, “EUbOPEN Chemogenomics Library wave 1” (2021)
# What was measured:
# Type in all cases: toxicity, cell-based
# [1] = test system: HEK-293T; assay: Incucyte cell viability with HEK293T; details: human, 10 µM, compound concentration 10 uM; also: filed as whole numbers so only -1 and 0 and 1 occur
# [2] = test system: Fibroblast; assay: Incucyte cell viability with human fibroblast; details: 10 µM, compound concentration 10 uM; also: filed as whole numbers so only -1 and 0 and 1 occur
# [3] = test system: HEK-293T; assay: Multiplex assay against HEK293T; details: human;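 as to Population Tubulin-Different-Phenotype (%): share of the cells with healthy nuclei that show this phenotype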
# How it was run: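 With compound added, live cells were imaged on a CQ1 microscope at 37°C and 5% CO2; staining with Hoechst33342, BioTracker Green Microtubule Cytoskeleton Dye, MitoTracker Red and Annexin V Alexa Fluor 680 had been done at seeding. The CellPathfinder machine-learning gating scheme split cells into Hoechst high-intensity objects or normal cells, normal cells into healthy, pyknosed or fragmented nuclei, and pyknosed cells into mitotic or apoptotic. The tubulin, mitochondrial-mass and membrane-permeability phenotypes are per cents of healthy-nucleus cells.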
# [4] = 0 h, replicate number 1, timepoint 0 hours
# [5] = 24 h, replicate number 1, timepoint 24 hours
# [6] = 12 h, 1 µM, compound concentration 1 uM, replicate 1
# [7] = 12 h, 1 µM, compound concentration 1 uM, replicate 2
# [8] = 12 h, 10 µM, compound concentration 10 uM, replicate 1
# [9] = 12 h, 10 µM, compound concentration 10 uM, replicate 2
# [10] = 24 h, 1 µM, compound concentration 1 uM, replicate 1
# [11] = 24 h, 1 µM, compound concentration 1 uM, replicate 2
# [12] = 24 h, 10 µM, compound concentration 10 uM, replicate 1
# [13] = 24 h, 10 µM, compound concentration 10 uM, replicate 2
# [14] = 48 h, 1 µM, compound concentration 1 uM, replicate 1
# [15] = 48 h, 1 µM, compound concentration 1 uM, replicate 2
# [16] = 48 h, 10 µM, compound concentration 10 uM, replicate 1
# [17] = 48 h, 10 µM, compound concentration 10 uM, replicate 2
smiles,measurement,setting,value
Cc1ccc(S(=O)(=O)NC2c3ccccc3Oc3ccccc32)cc1,Growth Rate,[1]; [4],0
same,Growth Rate,"[1]; 12 h, replicate number 1, timepoint 12 hours",1
same,Growth Rate,"[1]; 18 h, replicate number 1, timepoint 18 hours",1
same,Growth Rate,[1]; [5],0
same,Growth Rate,[2]; [4],0
same,Growth Rate,[2]; [5],1
same,Population Apoptotic (%),[3]; [6],46%
same,Population Fragmented Nuclei (%),[3]; [6],11%
same,Population Healthy Nuclei (%),[3]; [6],44%
same,Population Hoechst High Intensity Objects (%),[3]; [6],11%
same,Population Membrane Permeable-Phenotype (%),[3]; [6],2%
same,Population Mitochondria Different-Phenotype (%),[3]; [6],64%
same,Population Mitotic Cells (%),[3]; [6],53%
same,Population Normal (%),[3]; [6],88%
same,Population Pyknosed Nuclei (%),[3]; [6],44%
same,Population Tubulin-Different-Phenotype (%),[3]; [6],27%
same,Total Cell Count,[3]; [6],362
same,Population Apoptotic (%),[3]; [7],21%
same,Population Fragmented Nuclei (%),[3]; [7],5%
same,Population Healthy Nuclei (%),[3]; [7],49%
same,Population Hoechst High Intensity Objects (%),[3]; [7],2%
same,Population Membrane Permeable-Phenotype (%),[3]; [7],17%
same,Population Mitochondria Different-Phenotype (%),[3]; [7],9%
same,Population Mitotic Cells (%),[3]; [7],78%
same,Population Normal (%),[3]; [7],97%
same,Population Pyknosed Nuclei (%),[3]; [7],45%
same,Population Tubulin-Different-Phenotype (%),[3]; [7],22%
same,Total Cell Count,[3]; [7],179
same,Population Apoptotic (%),[3]; [8],59%
same,Population Fragmented Nuclei (%),[3]; [8],32%
same,Population Healthy Nuclei (%),[3]; [8],37%
same,Population Hoechst High Intensity Objects (%),[3]; [8],11%
same,Population Membrane Permeable-Phenotype (%),[3]; [8],3%
same,Population Mitochondria Different-Phenotype (%),[3]; [8],86%
same,Population Mitotic Cells (%),[3]; [8],40%
same,Population Normal (%),[3]; [8],88%
same,Population Pyknosed Nuclei (%),[3]; [8],30%
same,Population Tubulin-Different-Phenotype (%),[3]; [8],74%
same,Total Cell Count,[3]; [8],398
same,Population Apoptotic (%),[3]; [9],16%
same,Population Fragmented Nuclei (%),[3]; [9],33%
same,Population Healthy Nuclei (%),[3]; [9],34%
same,Population Hoechst High Intensity Objects (%),[3]; [9],5%
same,Population Membrane Permeable-Phenotype (%),[3]; [9],12%
same,Population Mitochondria Different-Phenotype (%),[3]; [9],33%
same,Population Mitotic Cells (%),[3]; [9],83%
same,Population Normal (%),[3]; [9],94%
same,Population Pyknosed Nuclei (%),[3]; [9],31%
same,Population Tubulin-Different-Phenotype (%),[3]; [9],49%
same,Total Cell Count,[3]; [9],307
same,Population Apoptotic (%),[3]; [10],41%
same,Population Fragmented Nuclei (%),[3]; [10],10%
same,Population Healthy Nuclei (%),[3]; [10],47%
same,Population Hoechst High Intensity Objects (%),[3]; [10],13%
same,Population Membrane Permeable-Phenotype (%),[3]; [10],4%
same,Population Mitochondria Different-Phenotype (%),[3]; [10],55%
same,Population Mitotic Cells (%),[3]; [10],58%
same,Population Normal (%),[3]; [10],86%
same,Population Pyknosed Nuclei (%),[3]; [10],41%
same,Population Tubulin-Different-Phenotype (%),[3]; [10],41%
same,Total Cell Count,[3]; [10],392
same,Population Apoptotic (%),[3]; [11],22%
same,Population Fragmented Nuclei (%),[3]; [11],8%
same,Population Healthy Nuclei (%),[3]; [11],55%
same,Population Hoechst High Intensity Objects (%),[3]; [11],1%
same,Population Membrane Permeable-Phenotype (%),[3]; [11],23%
same,Population Mitochondria Different-Phenotype (%),[3]; [11],12%
same,Population Mitotic Cells (%),[3]; [11],77%
same,Population Normal (%),[3]; [11],98%
same,Population Pyknosed Nuclei (%),[3]; [11],36%
same,Population Tubulin-Different-Phenotype (%),[3]; [11],29%
same,Total Cell Count,[3]; [11],239
same,Population Apoptotic (%),[3]; [12],55%
same,Population Fragmented Nuclei (%),[3]; [12],13%
same,Population Healthy Nuclei (%),[3]; [12],55%
same,Population Hoechst High Intensity Objects (%),[3]; [12],10%
same,Population Membrane Permeable-Phenotype (%),[3]; [12],7%
same,Population Mitochondria Different-Phenotype (%),[3]; [12],68%
same,Population Mitotic Cells (%),[3]; [12],45%
same,Population Normal (%),[3]; [12],89%
same,Population Pyknosed Nuclei (%),[3]; [12],30%
same,Population Tubulin-Different-Phenotype (%),[3]; [12],55%
same,Total Cell Count,[3]; [12],362
same,Population Apoptotic (%),[3]; [13],17%
same,Population Fragmented Nuclei (%),[3]; [13],11%
same,Population Healthy Nuclei (%),[3]; [13],52%
same,Population Hoechst High Intensity Objects (%),[3]; [13],3%
same,Population Membrane Permeable-Phenotype (%),[3]; [13],9%
same,Population Mitochondria Different-Phenotype (%),[3]; [13],31%
same,Population Mitotic Cells (%),[3]; [13],82%
same,Population Normal (%),[3]; [13],96%
same,Population Pyknosed Nuclei (%),[3]; [13],36%
same,Population Tubulin-Different-Phenotype (%),[3]; [13],47%
same,Total Cell Count,[3]; [13],283
same,Population Apoptotic (%),[3]; [14],34%
same,Population Fragmented Nuclei (%),[3]; [14],18%
same,Population Healthy Nuclei (%),[3]; [14],46%
same,Population Hoechst High Intensity Objects (%),[3]; [14],12%
same,Population Membrane Permeable-Phenotype (%),[3]; [14],2%
same,Population Mitochondria Different-Phenotype (%),[3]; [14],26%
same,Population Mitotic Cells (%),[3]; [14],65%
same,Population Normal (%),[3]; [14],87%
same,Population Pyknosed Nuclei (%),[3]; [14],35%
same,Population Tubulin-Different-Phenotype (%),[3]; [14],28%
same,Total Cell Count,[3]; [14],465
same,Population Apoptotic (%),[3]; [15],13%
same,Population Fragmented Nuclei (%),[3]; [15],8%
same,Population Healthy Nuclei (%),[3]; [15],78%
same,Population Hoechst High Intensity Objects (%),[3]; [15],3%
same,Population Membrane Permeable-Phenotype (%),[3]; [15],11%
same,Population Mitochondria Different-Phenotype (%),[3]; [15],3%
same,Population Mitotic Cells (%),[3]; [15],86%
same,Population Normal (%),[3]; [15],96%
same,Population Pyknosed Nuclei (%),[3]; [15],12%
same,Total Cell Count,[3]; [15],466
same,Population Apoptotic (%),[3]; [16],36%
same,Population Fragmented Nuclei (%),[3]; [16],13%
same,Population Healthy Nuclei (%),[3]; [16],66%
same,Population Hoechst High Intensity Objects (%),[3]; [16],8%
same,Population Membrane Permeable-Phenotype (%),[3]; [16],2%
same,Population Mitochondria Different-Phenotype (%),[3]; [16],27%
same,Population Mitotic Cells (%),[3]; [16],63%
same,Population Normal (%),[3]; [16],91%
same,Population Pyknosed Nuclei (%),[3]; [16],20%
same,Population Tubulin-Different-Phenotype (%),[3]; [16],38%
same,Total Cell Count,[3]; [16],453
same,Population Apoptotic (%),[3]; [17],12%
same,Population Fragmented Nuclei (%),[3]; [17],4%
same,Population Healthy Nuclei (%),[3]; [17],73%
same,Population Hoechst High Intensity Objects (%),[3]; [17],2%
same,Population Membrane Permeable-Phenotype (%),[3]; [17],6%
same,Population Mitochondria Different-Phenotype (%),[3]; [17],20%
same,Population Mitotic Cells (%),[3]; [17],87%
same,Population Normal (%),[3]; [17],97%
same,Population Pyknosed Nuclei (%),[3]; [17],22%
same,Population Tubulin-Different-Phenotype (%),[3]; [17],45%
same,Total Cell Count,[3]; [17],374
